Measured values of several laboratories.
Each line is one published result; the experiments were not run side by side. In brackets after ≈: the same amount, converted by molar mass.

CCCCCCCCCCCCCCCC(=O)NP(=O)(O)O — MIC (Enterococcus faecalis; microbial growth; ATCC33186): 200 µg/mL (≈ 596 µM)
COc1cc2c(cc1O)CCN[C@]21CS[C@@H]2c3c(OC(C)=O)c(C)c4c(c3[C@H](COC1=O)N1[C@@H]2[C@H]2c3c(cc(C)c(OC)c3O)C[C@@H]([C@@H]1C#N)N2C)OCO4 — IC50 (Human coronavirus 229E; viral replication; Calu-3): 0.253 µM
O=C(CCCCC1CCCCC1)NP(=O)(O)O — MIC (Enterococcus faecalis; microbial growth; ATCC33186): > 200 µg/mL
COc1cccc(NC(=O)/C=C/c2ccc3c(c2)C=CC(C)(C)O3)c1 — viability (rat Primary cortical neuron; cell growth or viability, MTT; 1 µM, 12 h): 87%
CC(C)[C@H](NC(=O)[C@H](CCCNC(=N)N)NC(=O)N[C@@H](Cc1ccccc1)C(=O)O)C(=O)N[C@H](C=O)CCCNC(=N)N — IC50 (Human coronavirus 229E; viral replication; Huh7.5): 1.57 µM
O=C(Cc1ccc2ccccc2c1)N[C@@H](Cc1ccccc1)C(=O)N[C@H](Cc1ccccc1)C(=O)N[C@@H](Cc1ccc(OP(=O)(O)O)cc1)C(=O)O — IC50 (HeLa; cell growth or viability, MTT; 48 h): > 500 µM
CC1(C)C=Cc2cc(/C=C/C(=O)Nc3ccccc3)ccc2O1 — viability (rat Primary cortical neuron; cell growth or viability, MTT; 1 µM, 12 h): 73%
CC[C@H](C)C[C@H](C)CCCCCCCCC(=O)N[C@H]1C[C@@H](O)[C@@H](NCCN)NC(=O)[C@@H]2[C@@H](O)CCN2C(=O)[C@H]([C@H](O)CCN)NC(=O)[C@H]([C@H](O)[C@@H](O)c2ccc(O)cc2)NC(=O)[C@@H]2C[C@@H](O)CN2C(=O)[C@H]([C@@H](C)O)NC1=O — MIC50 (Aspergillus fumigatus; microbial growth, broth dilution; MF5668): 0.016 µg/mL (≈ 0.0146 µM)
COC1=C2C[C@@H](C)C[C@H](OC)[C@H](O)[C@@H](C)/C=C(\C)[C@H](OC(N)=O)[C@@H](OC)/C=C\C=C(/C)C(=O)NC(=CC1=O)C2=O — IC50 (Human coronavirus 229E; viral replication; Calu-3): 8.71 µM
Cc1cccc(CSc2nccc(OCCOc3cc(=O)oc4ccccc34)n2)c1 — inhibition (Human coronavirus 229E; cytopathic effect; A549; 25 µM): 58.1%
C=CCCCCCCCCC(=O)C(F)(F)P(=O)(O)O — MIC (Enterococcus faecalis; microbial growth; ATCC33186): > 200 µg/mL
COc1ccccc1NC(=O)/C=C/c1ccc2c(c1)C=CC(C)(C)O2 — viability (rat Primary cortical neuron; cell growth or viability, MTT; 1 µM, 12 h): 83%
CC(C)C[C@H](NC(=O)[C@@H](NC(=O)N[C@@H](Cc1ccccc1)C(=O)O)[C@@H]1CCN=C(N)N1)C(=O)N[C@H](C=O)Cc1ccccc1 — IC50 (Human coronavirus 229E; viral replication; Huh7.5): 23.7 µM
Nc1ncnc2c([C@@H]3N[C@H](CO)[C@@H](O)[C@H]3O)c[nH]c12 — inhibition (Japanese encephalitis virus; viral replication, inhibitor; Vero 76; 9.5 µM): 9.8%
O=C(CCCCC1CCCCC1)CP(=O)(O)O — MIC (Enterococcus faecalis; microbial growth; ATCC33186): > 200 µg/mL
O=c1cc(OCCCOc2ccnc(SCc3ccc(F)cc3)n2)c2cc(F)ccc2o1 — inhibition (Human coronavirus 229E; cytopathic effect; A549; 6.25 µM): 34.9%
CCCCCC/C=C\CCCCCCCCCC(=O)NP(=O)(O)O — MIC (Enterococcus faecalis; microbial growth; ATCC33186): 200 µg/mL (≈ 553 µM)
CCOC(=O)C1=C[C@@H](OC(CC)CC)[C@H](NC(C)=O)[C@@H](N)C1 — inhibition (Human coronavirus 229E; cytopathic effect; A549; 50 µM): 72.8%
